The nature of experiment [1]: concentration required to reduce virus Human Cytomegalovirus (Davis)plaque formation by 50%. In kind it is functional. In short, it runs like this:
(§1)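 Confluent HEL fibroblasts were infected with 100 PFU cell-free HCMV, and residual virus was removed after 2 h. Cells were kept in MEM with 2% FCS and compound dilutions spaced 5-fold, in duplicate, for 7 days at 37 °C in 5% CO2. They were ethanol-fixed and Giemsa-stained, and cytopathic effect was scored microscopically. IC50 was interpolated from plots as the mean of two experiments.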

Experiment [2] can be described thus: concentration required to reduce CEM cell proliferation by 50%. The settings on record: Homo sapiens.
The nature of experiment [3]: concentration required to reduce virus HCMV (AD-169)plaque formation by 50%. In kind it is functional, Homo sapiens. In short, it runs like this:
as §1

The test system of experiment [4] is Human betaherpesvirus 5. Briefly: concentration required to reduce virus HCMV (F)plaque formation by 50%. In kind it is functional, organism-based. In short, it runs like this:
(§2)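 Wild-type HCMV clinical isolates from patients (congenital infection, mononucleosis, AIDS, bone marrow transplant) tested in confluent HEL fibroblasts. IC50 taken as the concentration reducing virus plaque formation by 50%; assays in duplicate.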

In experiment [5] the test system is Human betaherpesvirus 5. Briefly: concentration required to reduce virus HCMV (E)plaque formation by 50%. In kind it is functional, organism-based. The procedure, abridged: as §2
The subject of experiment [6] is Human betaherpesvirus 5. Briefly: concentration required to reduce virus HCMV (D)plaque formation by 50%. The format is functional, organism-based. The procedure, abridged:
as §2

For experiment [7], the system named is Human betaherpesvirus 5. Description: concentration required to reduce virus HCMV (G)plaque formation by 50%. In kind it is functional, organism-based. The procedure, abridged: as §2
Experiment [8] has as its system HEL. Briefly: In vitro alteration in cell morphology in HEL cells. In kind it is functional. The note with it: Homo sapiens. The procedure, abridged:
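Normal HEL cells exposed to compounds and examined microscopically; minimum cytotoxic concentration is the lowest giving a detectable change in cell morphology. Duplicate assays.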

Experiment [9] deals with Human betaherpesvirus 5. Description: In vitro inhibition of HCMV (AD-169) plaque formation. In kind it is functional, organism-based. In short, it runs like this: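 Confluent HEL fibroblasts infected with HCMV at 100 PFU of cell-free virus; after a 2-h adsorption, residual virus removed and cells incubated in MEM with 2% FCS containing serial 5-fold compound dilutions, in duplicate. Fixed with ethanol after 7 days at 37 °C, 5% CO2, then Giemsa-stained; cytopathic effect scored microscopically. IC50 read graphically from % cytopathicity; mean of two experiments.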

For experiment [10], the system named is HEL. Description: Inhibition of cell growth in HEL cells. The note with it: Homo sapiens. In kind it is functional. The procedure, abridged:
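HEL fibroblasts seeded at 5×10^3 cells/well and left to proliferate 24 h, then given compound dilutions in duplicate. Incubated 3 days at 37 °C, 5% CO2; cells counted with a Coulter counter. CC50 is the concentration reducing cell growth by 50%.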

For experiment [11], the system named is Human betaherpesvirus 5. Briefly: concentration required to reduce virus HCMV (B)plaque formation by 50%. The format is functional, organism-based. The procedure, abridged:
as §2

In experiment [12] the test system is Human betaherpesvirus 5. Description: concentration required to reduce virus HCMV (C)plaque formation by 50%. In kind it is functional, organism-based. The procedure, abridged: as §2
Experiment [13] has as its system Human betaherpesvirus 5. Briefly: concentration required to reduce virus HCMV (A)plaque formation by 50%. The format is functional, organism-based. The procedure, abridged: as §2

The structures appear in SMILES notation.

For orientation: EC50 means the concentration that produces a half-maximal response. The CC50 is the concentration at which the toxic effect on the cells reaches its halfway point. Regarding `O=S1(=O)N=C(OCc2ccc(Cl)cc2)c2ccccc2N1Cc1ccc(Cl)cc1`, the 50% effective concentration (EC50) in experiment [1] and in experiment [3] was over 50 µM throughout. For the same molecule, the 50% cytotoxic concentration (CC50) in experiment [2] is over 250 µM.
One may read the IC50 as the concentration that gives 50% inhibition. Low values mean greater potency in that assay, high ones weaker potency in that assay. With `Nc1nc2c(ncn2COC(CO)CO)c(=O)[nH]1` [GANCICLOVIR], the IC50 in the experiment with Human betaherpesvirus 5 [4] is 6.2 µM; in the experiment on Human betaherpesvirus 5 [5] it was 4.1 µM; in the experiment with Human betaherpesvirus 5 [6], 4.1 µM; in the experiment on Human betaherpesvirus 5 [7], 8.2 µM; in the experiment with Human betaherpesvirus 5 [9], 3.7 µM; in the experiment on Human betaherpesvirus 5 [11], 6.2 µM. Moreover, the IC50 in the experiment on Human betaherpesvirus 5 [12] and in the experiment on Human betaherpesvirus 5 [13] was 6.2 µM in each case. Further, the MCC in the experiment with HEL [8] was over 150 µM. Besides, the midpoint of cytotoxicity with HEL [10], the CC50, lay at 394 µM.
